This is an account of results in the RNAGym collection of RNA variant scans (doi:10.1126/science.aae0568).

Variants at the floor of the assay were thinned out.

First the molecules themselves.
B1: tRNA (parent)
chain: GUUCCGUUGGCGUAAUGGUAACGCGUCUCCCUCCUAAGGAGAAGACUGCGGGUUCGAGUCCCGUACGGAACG

Variants of B1 are the subject of this data set. Description: yeast fitness relative to wild type (ratio to wild type); higher = fitter; tRNA-Arg(CCU), competitive growth, 37 C, YPD. A digest of the protocol: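 Variants of the tRNA-Arg(CCU) gene were chemically synthesised with a 3% per-site mutation rate across 69 sites and placed at the native genomic locus in Saccharomyces cerevisiae. Six parallel replicates of the pooled strains were competed in YPD at 37°C for 24 hours, and gene amplicons from the start and end populations were read by 100-nucleotide paired-end sequencing. Darwinian fitness relative to wild type was derived from changes in genotype frequencies. Genotypes required ≥ 100 starting reads, and estimates < 0.5 were set to 0.5.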
Consider GUUCCGUUGGCGUAUUGGUAACGCGUAUCCCUCCUAAGGAGAAGACUGCGGGUUCGAGUCCCGUCCGGCACG, for which the yeast fitness was found to be 0.577. Under GUUCCGUUGGCGUAUUGGUAACGCGUAUCCCUCCUAAGGAGAAGACUGCGGGUUCGAGUCGCGUACGGAACG stands not above 0.5; under GUUCCGUUGGCGUAUUGGUAACGCGUAUCCCUCCUAAGGAGAAGACUGCGGGUUCGAGUCUCGUACGGAACG, not above 0.5. With GUUCCGUUGGCGUAUUGGUAAAAAGUCUCCCUCCUAAGGAGAAGACUGCGGGUUCCAGUCCCGUACGGAACG, the yeast fitness was not above 0.5. Take GUUCCGUUGGCGUAUUGGUAACGCGUAUCCCUCCUAAGGAGAAGACUGGGGGUUCGAGUCCCGAACGGAACG: the yeast fitness is 0.639. Under GUUCCGUUGGCGUAUUGGUAACGCGUAUCCCUCCCAAGGAGAAGACUGCGGGUCCGAGUCCCGCACGGAACG stands not above 0.5; under GUUCCGUUGGCGUAUUGGUAACGCGUAUCCCUCCUAAGGAGAAGACUGCGGGUUCCAGUCCCAUACGGAACG, not above 0.5; under GUUCCGUUGGCGUAUUGGUAACGCGUAUCCCUCCUAAGGAGACGACUGCGGGUUCGAGUCCCGUACGGAACG, 0.592. For GUUCCGUUGGCGUAUUGGUAAUGCGUCUCCCUCCUAAGGAGAACACUGCGGGUUCGAGUCCCGUGCGGAACG, the yeast fitness is not above 0.5. The figure for GUUCCGUUGGCGUAUUGGUAACGCGUAUCCCUCCUAAGGAGAAGACUGCGGGUUCGAGUCCAGUACGGUACG is not above 0.5; for GUUCCGUUGGCGUAUUGGUAACGCGUCUCAUUCCUAAGGAGAAGCCUGCGGGUUGGAGUCCCGUACGGAACG it is not above 0.5. On to GUUCCGUUGGCGUAUUGGUAACGCGUCUGCGUCCUAAGGAGAAGACUGCGGGUUCGAGUUCCGUACGGAACG, for which the yeast fitness was 0.675.

Regarding GUUCCGUUGGCGUAUUGGUAAGGCGUCUCCGGCCUAAGGAGAAGACUGCGGGUUCGAGUCCCGUACGGAACG, the yeast fitness came to 0.626. Under GUUCCGUUGGCGUAUUGGUAACGGGUCUCCCUCCUAAGGAGAAGACUGCGGGUUCGAGUCCUGUACGGUACG stands not above 0.5; under GUUCCGUUGGCGUAUUGGUAAUGCGUCUCCCUCCUAAGGAGAAGACUGCGGGUUCGAGUCCCGUACGGAACG, 0.743. Under GUUCCGUUGGCGUAUUGGUAAAGCGUCUCCCUCCUAAGGAGAAGACUGCGGGUUCGAGUCCCGUACGGAACG stands 0.738; under GUUCCGUUGGCGUAUUGGUAAGGCGUCUCCCUCCUAAGGAGAAGACUGCGGGUUCGAGUCCCGUACGGAACG, 0.67. Under GUUCCGUUGGCGUAUUGGUAACGUGUCUCCCUCCUAAGGAGAAGACUGCGGGUUCGAGUCCCGUACGGAACG stands 0.627. For GUUCCGUUGGCGUAUUGGUAACGGGUCUCCCUCCUAAGGAGAAGACUGCGGGUUCGAGUCCCGUACGGAACG, the yeast fitness was determined as 0.647. Under GUUCCGUUGGCGUAUUGGUAACGAGUCUCCCUCCUAAGGAGAAGACUGCGGGUUCGAGUCCCGUACGGAACG stands 0.53; under GUUCCGUUGGCGUAUUGGUAAGGCGUCUCCUUCCUAAGGAGAAGACUGCGGGUUCGAGUACCGUACGGAACG, not above 0.5; under GUUCCGUUGGCGUAUUGGUAACGAGUCUGCCUCCUAAGGAGAAGACUGCGGGUUCGAGUCCCGUACGGAACG, not above 0.5. Under GUUCCGUUGGCGUAUUGGUAACGGGUCUCUCUCCUAAGGAGAAGACUGCGGGUUCGUGUCCCGUACGGCACG stands not above 0.5; under GUUCCGUUGGCGUAUUGGUAAUGCGUCUCCCUCCUAAGGAGAAGACUGCGGAUUCGAGUCCCGUACGGAACG, 0.596. Under GUUCCGUUGGCGUAUUGGUAACGGGUCUCCCUCCUAAGGAGAAGGCUGCGGAUACGAGUCCCGUACGGAACG stands not above 0.5; under GUUCCGUUGGCGUAUUGGUAACGCGUCUACCUCCUAAGGAGAAGACUGCCGGUUCGAGUCCCGUACGGAACG, not above 0.5; under GUUCCGUUGGCGUAUUGGUAAUGCGUCUCCCUCCUAAGGAGAAGACUGCGGGUUCGUGUCCCGUACGGAACG, not above 0.5. Regarding GUUCCGUUGGCGUAUUGGUAACGGGUCUCCCUCUUAAGGAGAAGACUGCGGGCUGGAGUCCAGUACGGAACG, the yeast fitness is not above 0.5. The figure for GUUCCGUUGGCGUAUUGGUAACGCGUUUCCCUCCUAAGGAGAAGACCGCGGGUUCGAGUCCCGUACGCAACG is not above 0.5. The figure for GUUCCGUUGGCGUAUUGGUAAGGCGUCUCCUUCCUAAGGAGAAGACUGCGGGUUCGAGUCCCGUUCGGUACG is not above 0.5.

With GUUCCGUUGGCGUAUUGGUAACGGGUCUCCCUCCUAAGGAGAAGACUGCGGGUUCGAGUCCCGUUCGGAACG, the yeast fitness was not above 0.5.

Consider GUUCCGUUGGCGUAUUGGUAACGCGUCUCCCUCCUAAGGAGAAGACUGCGGGUUCGAGUCCCGUACGGUACG, for which the yeast fitness worked out at 0.696. The figure for GUUCCGUUGGCGUAUUGGUAAAAAGUCUCCCUCCUAAGGAGAAGAAUGCGGGUUCGAGUCCCGUACGGAACG is not above 0.5. Under GUUCCGUUGGCGUAUUGGUAACGCGUCUACCUCCUAAGGAGAAGACUGGGGGUUCGAGUCCCGUACGGUACG stands not above 0.5; under GUUCCGUUGGCGUAUUGGUAACGCGUCUCCCUCCUAAGGAGAAGACUGCGGGUUCGAGUCCCGUCCGGAACG, 0.698. Under GUUCCGUUGGCGUAUUGGUAACGGGUCUCCCCCCUAAGGAGCCGACUGCGGGUUCGAGUCCCGUACGGAACG stands not above 0.5; under GUUCCGUUGGCGUAUUGGUAAAGCGUCUCCCUCCUAAGGAGAGGACUGCGCGUUCGAGUCCCGUACGGAACG, not above 0.5.
